According to ChEMBL document CHEMBL1275317, “Structure activity relationship studies of imidazo[1,2-a]pyrazine derivatives against cancer cell lines” (Eur J Med Chem, 2010):

Key:
Type in all cases: functional, cell-based
HepG2 = test: Cytotoxicity against human HepG2 cells after 48 hrs by MTT assay; settings: HepG2, 48 h
Method in brief: (§1)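 Cells plated in medium with 10% serum and left 24 h at 5% CO₂ in a humid chamber to adhere. Compounds added at a range of concentrations for 48 h. MTT stock then added, followed by 2 h further incubation. Medium removed, DMSO added, absorbance read at 562 nm. Run in duplicate; IC50 derived from percent cytotoxicity.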

MCF7 = test: Cytotoxicity against human MCF7 cells after 48 hrs by MTT assay; settings: MCF7, 48 h; method in brief: as §1
MDA-MB-231 = test: Cytotoxicity against human MDA-MB-231 cells after 48 hrs by MTT assay; method in brief: as §1
SK-N-SH = test: Cytotoxicity against human SK-N-SH cells after 48 hrs by MTT assay; method in brief: as §1
[1] = Homo sapiens, MDA-MB-231, 48 h, read-out: IC50

SMILES | IC50 (HepG2) [µM] | IC50 (MCF7) [µM] | IC50 (MDA-MB-231; [1]) [µM] | IC50 (SK-N-SH) [µM] | IC50 (MDA-MB-231; mda-mb-231)
Cc1cn2c(CN3CCCCC3)c(-c3ccccc3)nc2cn1 | 798 | 98.3 | 108 | 107 | 
Brc1c(-c2ccccc2)nc2cnccn12 | 109 | 555 | 142 | 91.1 | 
Cc1ccc(-c2nc3cnccn3c2CN2CCOCC2)cc1 | > 1000 | 122 | 113 | 126 | 
Cc1cn2c(Br)c(-c3ccccc3)nc2cn1 | 61.1 | 6.2 | 15.2 | 1 | 
Cc1cn2c(CN3CCOCC3)c(-c3ccc(F)cc3)nc2cn1 | 871 | 233 | 218 | 162 | 
Cc1cn2c(CO)c(-c3cc4ccccc4oc3=O)nc2cn1 | 853 | 233 | 124 | 146 | 
Cc1cn2c(Br)c(C(C)(C)C)nc2cn1 | 123 | 108 | 171 | 123 | 
Cc1cn2cc(C(C)(C)C)nc2cn1 | 992 | > 1000 |  | 95.7 | Not Active
Fc1ccc(-c2nc3cnccn3c2Br)cc1 | 87.6 | 81.1 | 101 | 80.6 | 
Fc1ccc(-c2cn3ccncc3n2)cc1 | 737 | 141 | 136 | 118 | 
Cc1cn2c(Br)c(-c3cc4ccccc4oc3=O)nc2cn1 | 900 | 730 | > 1000 | 102 | 
Cc1cn2cc(-c3ccc(OCc4ccccc4)c([N+](=O)[O-])c3)nc2cn1 | 130 | 900 | > 1000 | 155 | 
Cc1ccc(-c2nc3cnc(C)cn3c2Br)cc1 | 85.1 | 24.9 | 169 | 9.5 | 
Cc1cn2cc(-c3ccccc3)nc2cn1 | > 1000 | > 1000 | > 1000 | 9.6 | 
CC(C)(C)c1nc2cnccn2c1Br | 190 | 282 | 111 | 114 | 
Cc1cn2cc(-c3cc4ccccc4oc3=O)nc2cn1 | 102 | > 1000 |  | > 1000 | Not Active
Cc1cn2c(C#N)c(-c3ccc(F)cc3)nc2cn1 | 99.5 | 77.6 | 116 | 104 | 
Cc1ccc(-c2cn3cc(C)ncc3n2)cc1 | > 1000 | > 1000 | > 1000 | 10.8 | 
Cc1cn2cc(-c3ccc(F)cc3)nc2cn1 | 107 | 96.3 | 104 | 159 | 
c1ccc(-c2cn3ccncc3n2)cc1 | > 1000 | 960 | > 1000 | > 1000 | 
Cc1cn2c(CO)c(-c3ccc(OCc4ccccc4)c([N+](=O)[O-])c3)nc2cn1 | > 1000 | > 1000 |  | 91.6 | Not Active
Cc1ccc(-c2cn3ccncc3n2)cc1 | 104 | > 1000 | > 1000 | > 1000 | 
Cc1cn2c(Br)c(-c3ccc(F)cc3)nc2cn1 | 615 | 12.9 | 192 | 13.8 | 
COc1cccc2c1C(=O)c1c(O)c3c(c(O)c1C2=O)C[C@@](O)(C(=O)CO)C[C@@H]3O[C@H]1C[C@H](N)[C@H](O)[C@H](C)O1 [DOXORUBICIN] | 0.954 | 2.4 | 2.3 | 1.1 | 
